{
  "source": "ChEMBL document CHEMBL1142586",
  "about": "“Bisnortriterpenes from Salacia madagascariensis” (J Nat Prod, 2005)",
  "key": {"Vero": {"tested_on": "Vero", "experiment": "Cytotoxicity against african green monkey Vero cells", "type": "cell-based", "details": "Chlorocebus sabaeus"}, "Plasmodium falciparum [1]": {"tested_on": "Plasmodium falciparum", "experiment": "Antiplasmodial activity against Plasmodium falciparum D6", "type": "functional, organism-based"}, "Staphylococcus aureus [2]": {"tested_on": "Staphylococcus aureus", "experiment": "Antimicrobial activity against Staphylococcus aureus by NCCLS method", "type": "functional, organism-based"}, "[3]": {"experiment": "Selectivity index, ratio of IC50 for african green monkey VERO cells to IC50 for Leishmania donovani", "type": "toxicity, cell-based", "details": "read-out: Selectivity Index", "method_in_brief": "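The index was calculated as the VERO cell IC50 divided by the mean IC50 against L. donovani from the two tests.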"}, "Leishmania donovani": {"tested_on": "Leishmania donovani", "experiment": "Antileishmanial activity against Leishmania donovani promastigotes after 48 hrs by alamar blue assay", "type": "functional, organism-based", "method_in_brief": "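IC50 (µg/mL) was determined in two separate tests against Leishmania donovani, and the mean of the tests was reported. IC90 was also determined.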"}, "[4]": {"experiment": "Selectivity index, ratio of IC50 for african green monkey (Cercopithecus aethiops) Vero cells to IC50 for Plasmodium falciparum W2", "type": "toxicity, cell-based", "details": "read-out: Selectivity Index", "method_in_brief": "(§1)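 The index was calculated as the VERO (monkey kidney cell line) IC50 divided by the IC50 against the respective P. falciparum clone.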"}, "Staphylococcus aureus [5]": {"tested_on": "Staphylococcus aureus", "experiment": "Antimicrobial activity against methicillin-resistant Staphylococcus aureus by NCCLS method", "type": "functional, organism-based"}, "[6]": {"experiment": "Selectivity index, ratio of IC50 for african green monkey (Cercopithecus aethiops) Vero cells to IC50 for Plasmodium falciparum D6", "type": "toxicity, cell-based", "details": "read-out: Selectivity Index", "method_in_brief": "as §1"}, "[7]": {"tested_on": "Mycobacterium intracellulare", "experiment": "Antimicrobial activity against Mycobacterium intracellular by alamar blue test", "type": "functional, organism-based"}, "Plasmodium falciparum [8]": {"tested_on": "Plasmodium falciparum", "experiment": "Antiplasmodial activity against Plasmodium falciparum W2", "type": "functional, organism-based"}, "Leishmania mexicana": {"tested_on": "Leishmania mexicana", "experiment": "Antileishmanial activity against Leishmania mexicana", "type": "functional, organism-based"}},
  "data": [
    {"compound": "CC1=C(O)C(=O)C=C2C1=CC=C1[C@@]2(C)CC[C@@]2(C)[C@@H]3C[C@@H](CO)CC[C@]3(C)CC[C@]12C", "values": [
      {"measurement": "IC50", "setting": "Vero", "value": 2.1, "unit": "µg/mL"},
      {"measurement": "IC50", "setting": "Plasmodium falciparum [1]", "value": 0.068, "unit": "µg/mL"},
      {"measurement": "IC50", "setting": "Staphylococcus aureus [2]", "value": 0.65, "unit": "µg/mL"},
      {"measurement": "selectivity ratio", "setting": "[3]", "value": 31},
      {"measurement": "IC50", "setting": "Leishmania donovani", "value": 0.027, "unit": "µg/mL"},
      {"measurement": "IC90", "setting": "Leishmania donovani", "value": 0.057, "unit": "µg/mL"},
      {"measurement": "selectivity ratio", "setting": "[4]", "value": 31},
      {"measurement": "IC50", "setting": "Staphylococcus aureus [5]", "value": 0.7, "unit": "µg/mL"},
      {"measurement": "selectivity ratio", "setting": "[6]", "value": 31},
      {"measurement": "IC50", "setting": "[7]", "value": 15, "unit": "µg/mL"},
      {"measurement": "IC50", "setting": "Plasmodium falciparum [8]", "value": 0.068, "unit": "µg/mL"}
    ]},
    {"compound": "C[C@@H]1[C@H](O)[C@@H](C)/C=C/C=C/C=C/C=C/C=C/C=C/C=C/[C@H](O[C@@H]2O[C@H](C)[C@@H](O)[C@H](N)[C@@H]2O)C[C@@H]2O[C@](O)(C[C@@H](O)C[C@@H](O)[C@H](O)CC[C@@H](O)C[C@@H](O)CC(=O)O[C@H]1C)C[C@H](O)[C@H]2C(=O)O", "note": "[AMPHOTERICIN B]", "values": [
      {"measurement": "IC50", "setting": "Vero", "value": 6.5, "unit": "µg/mL"},
      {"measurement": "selectivity ratio", "setting": "[3]", "value": 59},
      {"measurement": "IC50", "setting": "Leishmania donovani", "value": 0.11, "unit": "µg/mL"},
      {"measurement": "IC90", "setting": "Leishmania donovani", "value": 0.23, "unit": "µg/mL"}
    ]},
    {"compound": "C[C@@H]1CC[C@H]2[C@@H](C)C(=O)O[C@@H]3O[C@@]4(C)CC[C@@H]1[C@]32OO4", "note": "[ARTEMISININ]", "values": [
      {"measurement": "IC50", "setting": "Plasmodium falciparum [8]", "value": 0.0018, "unit": "µg/mL"}
    ]},
    {"compound": "C=C1CC[C@]2(C)CC[C@]3(C)C4=CC=C5C(=CC(=O)C(O)=C5C)[C@]4(C)CC[C@@]3(C)[C@@H]2C1", "note": "[ISOIGUESTERIN]", "values": [
      {"measurement": "IC50", "setting": "Vero", "value": 1.6, "unit": "µg/mL"},
      {"measurement": "IC50", "setting": "Plasmodium falciparum [1]", "value": 0.2, "unit": "µg/mL"},
      {"measurement": "IC50", "setting": "Staphylococcus aureus [2]", "value": 0.85, "unit": "µg/mL"},
      {"measurement": "selectivity ratio", "setting": "[3]", "value": 50},
      {"measurement": "IC50", "setting": "Leishmania donovani", "value": 0.032, "unit": "µg/mL"},
      {"measurement": "IC90", "setting": "Leishmania donovani", "value": 0.055, "unit": "µg/mL"},
      {"measurement": "selectivity ratio", "setting": "[4]", "value": 3.9},
      {"measurement": "IC50", "setting": "Staphylococcus aureus [5]", "value": 0.85, "unit": "µg/mL"},
      {"measurement": "IC50", "setting": "Leishmania mexicana", "value": 0.035, "unit": "µg/mL"},
      {"measurement": "selectivity ratio", "setting": "[6]", "value": 3.4},
      {"measurement": "IC50", "setting": "[7]", "value": 4.5, "unit": "µg/mL"},
      {"measurement": "IC50", "setting": "Plasmodium falciparum [8]", "value": 0.17, "unit": "µg/mL"}
    ]}
  ]
}
